SKKanGAS inh: S. pyogenes SKKanGAS growth inhibitors in kanamycin, primary screen, streptokinase expression inhibitor project, SKKanGAS strain, BacTiter-Glo luminescence | 6 h | inhibition, % at 7.5 µM | 300,000 tested, 1.3% active | AID 1662, 2009;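 active = mean replicate score, as percent of positive control median, at least 50; inconclusive = mean below 50 but one replicate at or above 50; inactive = mean and every replicate below 50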;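 note: strain carries kanamycin resistance gene driven by streptokinase promoter and grows in 40 µg/ml kanamycin; loss of luminescence reflects streptokinase promoter inhibition or plain growth inhibition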
Mdm2-MdmX inh: inhibitors of human Mdm2-MdmX association, primary screen, cell-based, luminescence, split luciferase, SaOS-2, uHTS | SaOS-2 split-luciferase Mdm2/MdmX complementation | inhibition, % at 8 µM | 330,000 tested, 3% active;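 active = inhibition of at least 50% at 8 µM in the primary screen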
Beta apoptosis: inhibitors of cytokine-induced beta cell apoptosis, primary screen, luminescence; INS-1E cytokine-induced death, ATP luminescence, 48 h; percent of positive-control rescue, neutral wells zero; protection from apoptosis, % (concentration not given with the values); 300,000 tested, 0.8% active;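 active = Every replicate reaches about 75%, or at least half do and their mean reaches it too, limit read from the data; inconclusive = At least half of replicates reach the limit but their mean does not; inactive = Under half of replicates reach the limit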;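 note: higher means more ATP so stronger rescue from cytokine killing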
Calb FLC: C. albicans growth inhibition with fluconazole, primary screen, CaCi-2 strain, Alamar Blue fluorescence; C. albicans CaCi-2 (fluconazole-resistant clinical isolate) + fluconazole, 48 h; growth inhibition, % (test concentration not listed); 300,000 tested, 0.57% active; AID 1979, 2009;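 active = growth inhibition above about 58% in most replicates, limit read from the data, passing the limit was not always enough; inconclusive = exactly half the replicates above a set limit; inactive = most replicates below a set limit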;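 note: all wells also contain fluconazole at 8 µg/ml as a sub-toxic cotreatment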
CSC inhib: cancer stem cell viability inhibitors, primary screen, luminescence | cancer stem cell-like cells viability | inhibition, % at 7.5 µM | 300,000 tested, 1.1% active | AID 2717, 2010; in the data active = inhibition above about 75%; inconclusive = no clear call, values can overlap the other calls; tested in HMLE shEcad cells
T cruzi repl: inhibitors of intracellular T. cruzi growth, primary screen, luminescence, NIH3T3 host cells; T. cruzi beta-gal in NIH3T3, 90 h; inhibition, % (test concentration not listed); 300,000 tested, 1.4% active; AID 1885, 2009;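 active = mean inhibition across valid replicates above about 55%, limit read from the data; inconclusive = mean below that limit but half or more replicates reach it; inactive = mean below it, under half of replicates reach it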;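 note: signal also drops with host cell toxicity which is not excluded here; higher percent means less beta-gal luminescence so fewer parasites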
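System: NIH/3T3 fibroblasts plus reporter T. cruzi. Medium: DMEM plus 2% FBS. Probe or stimulus: 5000 reporter trypomastigotes per well. Compound: single 50 nL compound addition per well in DMSO. Incubation: co-culture of at least 90 h after 3 h attachment. Detection: GalScreen β-gal luminescence, detergent lysis, 60 min. Evaluation: parasite load inhibition, %.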
Mdm2-MdmX conf: Mdm2-MdmX complex disruptors, retested hits, confirmation, luminescence, single concentration; inhibition, % at 8 µM; shares compounds with Mdm2-MdmX inh; AID 489028, 2010; Mdm2-MdmX binding, luminescent assay; 10,000 tested, 55% active; in the data active = inhibition above about 40%
Full FLuc ctr: full-length luciferase signal inhibition, confirmation, counter-screen for Mdm2/MdmX interaction inhibitor project, cell-based, single concentration, SaOS-2. 6,200 tested, 77% active. SaOS-2 full-length luciferase counterscreen, luminescence. AID 504607, 2011. inhibition, % at 8 µM. shares compounds with Mdm2-MdmX inh;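 active = mean inhibition at 8 µM reaching about 37%, which flags the compound as non-specific, limit read from the data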;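 note: p53-null SaOS-2 cells with luciferase driven by a doxycycline-inducible promoter; compound on cells about two nights before reading with doxycycline added after day one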
Of the large screens only hits and unclear results are named; the others gave an inactive call (follow-up assays come after a bar, where shown). This is a sample that favours compounds with a hit; in the whole collection about 5.7% have one here.

COC(=O)c1c(-c2ccc3ccccc3c2)csc1NC(=O)Cc1ccc(OC)c(OC)c1	Mdm2-MdmX inh 55 | Mdm2-MdmX conf 54 | Full FLuc ctr 57
O=C(Nc1ccc2ccccc2c1)C(c1ccccc1)C1CCCC1 (stereo not given)	Mdm2-MdmX inh 57, T cruzi repl 64 | Mdm2-MdmX conf 59 | Full FLuc ctr 78
COCC(C)N1CCC(Oc2ccc(C(=O)N3CCCC3)cc2)CC1 (stereo not given)	none
Oc1[nH]c2ccc(Br)cc2c1N=NC(=S)N1CCOCC1	SKKanGAS inh 89.1, Mdm2-MdmX inh 95.6, Beta apoptosis 108.1, Calb FLC 96.4, CSC inhib inconclusive, T cruzi repl 55.0 | Mdm2-MdmX conf 98.0 | Full FLuc ctr 53.9
COc1ccc(-c2oc3ccc(-c4ccc5c(c4)OCO5)cc3c2-c2ccc(OC)nc2)cc1	none
CC(C)Cn1c(CCC(N)=O)nnc1SC(C)C(=O)Nc1ccc2c(c1)OCO2 (stereo not given)	none (no result: SKKanGAS inh, Calb FLC, T cruzi repl)
Cc1cc(Br)ccc1NC(=O)CN1C(=S)NC(C)(C)CC1C (stereo not given)	none
COc1ccc(CCNC(=O)C2CCN(S(=O)(=O)c3cccc4cccnc34)CC2)cc1OC	none
COc1cccc(CN2CC(C(=O)NCCOc3ccccc3)CCC2=O)c1 (stereo not given)	none
Nc1c(N(Cc2ccco2)C(=O)c2ccccc2F)c(=O)[nH]c(=O)n1Cc1ccccc1	none (no result: SKKanGAS inh, Beta apoptosis, Calb FLC, CSC inhib, T cruzi repl)
Cc1[nH]c2c(C)cccc2c1CCNC(=O)c1ccc2c(c1[N+](=O)[O-])C(=O)c1ccccc1C2=O	Mdm2-MdmX inh 75 | Mdm2-MdmX conf inactive
COc1ccc(OC)c(Nc2nc(N)nc(CCl)n2)c1	Mdm2-MdmX inh 81.6 (no result: T cruzi repl) | Mdm2-MdmX conf 84.0 | Full FLuc ctr 40.7
O=C(O)c1ccc(OCC(F)(F)F)nc1	none
O=C(OCc1nnc(-c2ccccc2)o1)C1CCN(C(=O)c2ccc(Cl)cc2)CC1	none (no result: SKKanGAS inh, Beta apoptosis, Calb FLC, CSC inhib, T cruzi repl)
CC1(C)c2[nH]c3ccccc3c2C[C@H]2C(=O)N(CCCCCO)CC(=O)N21	none
CCCN(CC(=O)Nc1ccccc1C)C(=O)c1ccc(S(=O)(=O)N2CCC(C)CC2)cc1	none (no result: SKKanGAS inh, Beta apoptosis, Calb FLC, CSC inhib, T cruzi repl)
Cc1ccc(C(=O)N/C(=C/c2ccc(Cl)cc2)C(=O)N2CCOCC2)cc1	none (no result: Beta apoptosis)
CCN(CC)CCn1c(=N)n(CCOc2ccccc2)c2ccccc21	Mdm2-MdmX inh 50, T cruzi repl 69 | Mdm2-MdmX conf 61 | Full FLuc ctr 62
COCCn1c(C)cc(C2=NNC(=Nc3ccccc3F)SC2)c1C	Mdm2-MdmX inh 73.4 | Mdm2-MdmX conf 87.8 | Full FLuc ctr inactive
O=Nc1c(O)n(Cc2ccccc2)c2ccccc12	none
COc1cc(C2c3c(n[nH]c3C)C(=O)N2c2ccc(C)cc2)ccc1O (stereo not given)	Mdm2-MdmX inh 69 | Mdm2-MdmX conf 72 | Full FLuc ctr 51
Brc1ccc2ncnc(NCc3ccccc3)c2c1	Mdm2-MdmX inh 84 | Mdm2-MdmX conf 81 | Full FLuc ctr 53
c1ccc(C2=Nn3c(nnc3-c3cc(-c4ccccc4)n[nH]3)SC2)cc1	Mdm2-MdmX inh 79 (no result: Beta apoptosis) | Mdm2-MdmX conf inactive
CCOC(=O)C1=C(COC(=O)[C@@H]2CCCN2S(=O)(=O)c2ccc(C)cc2)NC(=O)NC1C (stereo not given in full)	none (no result: Beta apoptosis)
CCc1ccc(-c2nc(CN3CCC(C(=O)NCCN(CC)c4ccccc4)CC3)c(C)o2)cc1	Mdm2-MdmX inh 78, Calb FLC inconclusive | Mdm2-MdmX conf 80 | Full FLuc ctr 59
CCOc1ccc2nc(NC3=NC(C)(C)C=C(C)N3)nc(C)c2c1	Mdm2-MdmX inh 71.6 | Mdm2-MdmX conf inactive
Cc1ccc2c(c1)C(=O)CC(c1ccc3c(c1)OCCO3)O2 (stereo not given)	none
CCOC(=O)C1CCCN(C2=NC(=O)/C(=C/c3ccc(N(C)C)cc3)S2)C1 (stereo not given)	none
CC(C)N1CCc2c(sc(NC(=O)c3cc(-c4cccs4)nc4ccccc34)c2C(N)=O)C1	Mdm2-MdmX inh 73.2, CSC inhib inconclusive | Mdm2-MdmX conf inactive
Cc1cccc(NC(c2ccc(O)cc2)c2ccc3ccc(C)nc3c2O)n1 (stereo not given)	none
C=CCN([C@@H](CC(C)C)C(=O)OC)S(=O)(=O)N(CC=C)[C@@H](CC(C)C)C(=O)OC	none (no result: SKKanGAS inh, Calb FLC, T cruzi repl)
Oc1[nH]c2ccccc2c1N=Nc1ncnc2c1oc1ccccc12	Mdm2-MdmX inh 100 | Mdm2-MdmX conf inactive
C=CC1CN(C(=O)OCC(Cl)(Cl)Cl)C2CC3c4ccc(OC)cc4NC3C3CC1C2CO3 (stereo not given)	Mdm2-MdmX inh 57 | Mdm2-MdmX conf inactive
COc1ccc(C(=O)O/N=C(\N)c2ccccc2)cc1	Mdm2-MdmX inh 55 | Mdm2-MdmX conf inactive
COc1ccc(C(NC(=O)c2cccnc2)c2cc(Cl)c3cccnc3c2O)cc1OC (stereo not given)	Mdm2-MdmX inh 75, Beta apoptosis 91, T cruzi repl inconclusive (no result: CSC inhib) | Mdm2-MdmX conf 78 | Full FLuc ctr inactive
CCCCCc1cc(=O)oc2c(C(CCN(CC)CC)c3cc(OC)c(OC)c(OC)c3)c(OC)cc(OC)c12 (stereo not given)	Mdm2-MdmX inh 100, CSC inhib 107 | Mdm2-MdmX conf inactive | Full FLuc ctr inactive
CN(c1ccccc1)S(=O)(=O)c1ccc(NC(=O)c2ccccc2C(=O)O)cc1	none (no result: Beta apoptosis)
O=C(/C=C/c1ccccc1)NC(NC(=S)Nc1ccc(Cl)cc1)C(Cl)(Cl)Cl (stereo not given)	SKKanGAS inh 63.3, Mdm2-MdmX inh 60.0, T cruzi repl 72.0 | Mdm2-MdmX conf 62.1 | Full FLuc ctr inactive
CN1CCN(c2ccccc2/C=N/NC(=O)c2cccnc2)CC1	none
OCC[C@H]1C[C@H](O)[C@@H](O)[C@]2(OCc3ccccc32)O1	none (no result: SKKanGAS inh, Calb FLC, T cruzi repl)
CCc1cc2c3c(c1)C1(C(=O)N3C(C)(C)C=C2C)C(C#N)=C(N)Oc2[nH]c(=O)[nH]c(=O)c21 (stereo not given)	Mdm2-MdmX inh 56.9 | Mdm2-MdmX conf 41.5 | Full FLuc ctr 81.2
COC(=O)CCNC(=O)Cn1cnc2sc3c(c2c1=O)CCCC3	none
COc1ccc(C2=NN(C(=O)c3ccco3)C(c3cc4ccccc4nc3Cl)C2)cc1 (stereo not given)	Mdm2-MdmX inh 81.7 | Mdm2-MdmX conf inactive
Cc1nc(SCC(=O)Nc2ccc(CN3CCCC3)cc2)c2c(C)c(C)sc2n1	Mdm2-MdmX inh 84.0 (no result: SKKanGAS inh, Calb FLC, CSC inhib, T cruzi repl) | Mdm2-MdmX conf inactive | Full FLuc ctr 64.0

Screening data from PubChem.
